Test results: ChEMBL document CHEMBL4819122, “Novel 4-(piperazin-1-yl)quinolin-2(1H)-one bearing thiazoles with antiproliferative activity through VEGFR-2-TK inhibition” (Bioorg Med Chem, 2021)
Calls of active or inactive are those of the source. The calls are words filed in the database; no cut-off is given here.

What was measured:
[1] = tested on: MDA-MB-231; assay: Cytotoxicity against human MDA-MB-231 assessed as growth inhibition at 10 uM by NCI protocol relative to control; assay type: functional; settings: read-out: GI
Summary of the method: (§1)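 Run by NCI as a single-dose screen at 10 μM across the sixty-cell-line panel, which covers nine human tumour tissue types. The read-out is percent growth inhibition of treated cells relative to untreated cells.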

[2] = tested on: DU-145; assay: Cytotoxicity against human DU-145 assessed as growth inhibition at 10 uM by NCI protocol relative to control; assay type: functional; settings: read-out: GI; summary of the method: as §1
[3] = tested on: U-251; assay: Cytotoxicity against human U251 assessed as growth inhibition at 10 uM by NCI protocol relative to control; assay type: functional; settings: read-out: GI
Summary of the method: (§2)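 Run by the NCI under its standard protocol: one dose of 10 μM against a sixty-line panel from nine human tumour tissues. Result given as percent growth inhibition of treated cells relative to untreated cells.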

[4] = tested on: HL-60; assay: Cytotoxicity against human HL60 assessed as growth inhibition at 10 uM by NCI protocol relative to control; assay type: functional; settings: read-out: GI; summary of the method: as §1
[5] = tested on: NCI-H23; assay: Cytotoxicity against human NCI-H23 assessed as growth inhibition at 10 uM by NCI protocol relative to control; assay type: functional; settings: read-out: GI; summary of the method: as §1
[6] = tested on: T47D; assay: Cytotoxicity against human T-47D assessed as growth inhibition at 10 uM by NCI protocol relative to control; assay type: functional; settings: read-out: GI; summary of the method: as §2
[7] = tested on: OVCAR-3; assay: Cytotoxicity against human OVCAR-3 assessed as growth inhibition at 10 uM by NCI protocol relative to control; assay type: functional; settings: read-out: GI; summary of the method: as §1
[8] = tested on: COLO 205; assay: Cytotoxicity against human COLO 205 assessed as growth inhibition at 10 uM by NCI protocol relative to control; assay type: functional; settings: read-out: GI; summary of the method: as §1
[9] = tested on: MDA-MB-435; assay: Cytotoxicity against human MDA-MB-435 assessed as growth inhibition at 10 uM by NCI protocol relative to control; assay type: functional, cell-based; summary of the method: as §1
[10] = tested on: HCT-116; assay: Cytotoxicity against human HCT-116 assessed as growth inhibition at 10 uM by NCI protocol relative to control; assay type: functional; settings: read-out: GI; summary of the method: as §1
[11] = tested on: SN12C; assay: Cytotoxicity against human SN12C assessed as growth inhibition at 10 uM by NCI protocol relative to control; assay type: functional; settings: read-out: GI; summary of the method: as §2
[12] = tested on: CCRF-CEM; assay: Cytotoxicity against human CCRF-CEM assessed as growth inhibition at 10 uM by NCI protocol relative to control; assay type: functional; settings: read-out: GI; summary of the method: as §1
[13] = tested on: OVCAR-4; assay: Cytotoxicity against human OVCAR-4 assessed as growth inhibition at 10 uM by NCI protocol relative to control; assay type: functional; settings: read-out: GI; summary of the method: as §1
[14] = tested on: UO-31; assay: Cytotoxicity against human UO31 assessed as growth inhibition at 10 uM by NCI protocol relative to control; assay type: functional; settings: read-out: GI; summary of the method: as §2
[15] = tested on: A549; assay: Cytotoxicity against human A549 assessed as growth inhibition at 10 uM by NCI protocol relative to control; assay type: functional; settings: read-out: GI; summary of the method: as §1
[16] = tested on: 786-0; assay: Cytotoxicity against human 786-0 assessed as growth inhibition at 10 uM by NCI protocol relative to control; assay type: functional; settings: read-out: GI; summary of the method: as §1
[17] = tested on: SK-MEL-5; assay: Cytotoxicity against human SK-MEL-5 assessed as growth inhibition at 10 uM by NCI protocol relative to control; assay type: functional; settings: read-out: GI; summary of the method: as §1
[18] = tested on: PC-3; assay: Cytotoxicity against human PC3 assessed as growth inhibition at 10 uM by NCI protocol relative to control; assay type: functional; settings: read-out: GI; summary of the method: as §1
[19] = tested on: ACHN; assay: Cytotoxicity against human ACHN assessed as growth inhibition at 10 uM by NCI protocol relative to control; assay type: functional; settings: read-out: GI; summary of the method: as §1
[20] = tested on: SR; assay: Cytotoxicity against human SR assessed as growth inhibition at 10 uM by NCI protocol relative to control; assay type: functional; settings: read-out: GI; summary of the method: as §2
[21] = tested on: SK-MEL-2; assay: Cytotoxicity against human SK-MEL-2 assessed as growth inhibition at 10 uM by NCI protocol relative to control; assay type: functional; settings: read-out: GI; summary of the method: as §1
[22] = tested on: TK-10; assay: Cytotoxicity against human TK-10 assessed as growth inhibition at 10 uM by NCI protocol relative to control; assay type: functional; settings: read-out: GI; summary of the method: as §2
[23] = tested on: HT-29; assay: Cytotoxicity against human HT29 assessed as growth inhibition at 10 uM by NCI protocol relative to control; assay type: functional; settings: read-out: GI; summary of the method: as §1
[24] = tested on: SW-620; assay: Cytotoxicity against human SW-620 assessed as growth inhibition at 10 uM by NCI protocol relative to control; assay type: functional; settings: read-out: GI; summary of the method: as §2
[25] = tested on: OVCAR-8; assay: Cytotoxicity against human OVCAR-8 assessed as growth inhibition at 10 uM by NCI protocol relative to control; assay type: functional; settings: read-out: GI; summary of the method: as §1
[26] = tested on: KM12; assay: Cytotoxicity against human KM12 assessed as growth inhibition at 10 uM by NCI protocol relative to control; assay type: functional; settings: read-out: GI; summary of the method: as §1
[27] = tested on: SK-MEL-28; assay: Cytotoxicity against human SK-MEL-28 assessed as growth inhibition at 10 uM by NCI protocol relative to control; assay type: functional; settings: read-out: GI; summary of the method: as §1
[28] = tested on: UACC-62; assay: Cytotoxicity against human UACC-62 assessed as growth inhibition at 10 uM by NCI protocol relative to control; assay type: functional; settings: read-out: GI; summary of the method: as §2
[29] = tested on: RXF 393; assay: Cytotoxicity against human RXF 393 assessed as growth inhibition at 10 uM by NCI protocol relative to control; assay type: functional; settings: read-out: GI; summary of the method: as §1
[30] = tested on: EKVX; assay: Cytotoxicity against human EKVX assessed as growth inhibition at 10 uM by NCI protocol relative to control; assay type: functional; settings: read-out: GI; summary of the method: as §1
[31] = tested on: MOLT-4; assay: Cytotoxicity against human MOLT-4 assessed as growth inhibition at 10 uM by NCI protocol relative to control; assay type: functional; settings: read-out: GI; summary of the method: as §1
[32] = tested on: HOP-92; assay: Cytotoxicity against human HOP-92 assessed as growth inhibition at 10 uM by NCI protocol relative to control; assay type: functional; summary of the method: as §1
[33] = tested on: IGROV-1; assay: Cytotoxicity against human IGROVI assessed as growth inhibition at 10 uM by NCI protocol relative to control; assay type: functional; settings: read-out: GI; summary of the method: as §1
[34] = tested on: SNB-75; assay: Cytotoxicity against human SNB-75 assessed as growth inhibition at 10 uM by NCI protocol relative to control; assay type: functional; settings: read-out: GI; summary of the method: as §2
[35] = tested on: Malme-3M; assay: Cytotoxicity against human MALME-3M assessed as growth inhibition at 10 uM by NCI protocol relative to control; assay type: functional; settings: read-out: GI; summary of the method: as §1
[36] = tested on: SF-295; assay: Cytotoxicity against human SF-295 assessed as growth inhibition at 10 uM by NCI protocol relative to control; assay type: functional; settings: read-out: GI; summary of the method: as §1
[37] = tested on: MCF7; assay: Cytotoxicity against human MCF7 assessed as growth inhibition at 10 uM by NCI protocol relative to control; assay type: functional; settings: read-out: GI; summary of the method: as §1
[38] = tested on: K562; assay: Cytotoxicity against human K-562 assessed as growth inhibition at 10 uM by NCI protocol relative to control; assay type: functional; settings: read-out: GI; summary of the method: as §1
[39] = tested on: SF-268; assay: Cytotoxicity against human SF-268 assessed as growth inhibition at 10 uM by NCI protocol relative to control; assay type: functional; settings: read-out: GI; summary of the method: as §1
[40] = tested on: SNB-19; assay: Cytotoxicity against human SNB-19 assessed as growth inhibition at 10 uM by NCI protocol relative to control; assay type: functional; settings: read-out: GI; summary of the method: as §2
[41] = tested on: MDA-MB-468; assay: Cytotoxicity against human MDA-MB-468 assessed as growth inhibition at 10 uM by NCI protocol relative to control; assay type: functional; settings: read-out: GI; summary of the method: as §1
[42] = tested on: NCI-H226; assay: Cytotoxicity against human NCI-H226 assessed as growth inhibition at 10 uM by NCI protocol relative to control; assay type: functional; settings: read-out: GI; summary of the method: as §1
[43] = tested on: NCI-H322M; assay: Cytotoxicity against human NCI-H322M assessed as growth inhibition at 10 uM by NCI protocol relative to control; assay type: functional; settings: read-out: GI; summary of the method: as §1

O=C(CN1CCN(c2cc(=O)n(-c3ccccc3)c3ccccc23)CC1)Nc1nc(-c2ccc(Cl)cc2)cs1
inhibition of growth at 10 µM [1]: 25.3% | inhibition of growth at 10 µM [2]: 38.4% | inhibition of growth at 10 µM [3]: 36.2% | inhibition of growth at 10 µM [4]: 73.8% | inhibition of growth at 10 µM [5]: 50.2% | inhibition of growth at 10 µM [6]: 75.7% | inhibition of growth at 10 µM [7]: 32.9% | inhibition of growth at 10 µM [8]: 42.7% | growth inhibition (GI) [9]: inactive | inhibition of growth at 10 µM [10]: 64.2% | inhibition of growth at 10 µM [11]: 25.9% | inhibition of growth at 10 µM [12]: 49.3% | inhibition of growth at 10 µM [13]: 80.3% | inhibition of growth at 10 µM [14]: 70.5% | inhibition of growth at 10 µM [15]: 47.4% | inhibition of growth at 10 µM [16]: 32.4% | inhibition of growth at 10 µM [17]: 94.9% | inhibition of growth at 10 µM [18]: 65% | inhibition of growth at 10 µM [19]: 44.9% | inhibition of growth at 10 µM [20]: 43.2% | inhibition of growth at 10 µM [21]: 24.4% | inhibition of growth at 10 µM [22]: 37.6% | inhibition of growth at 10 µM [23]: 36.2% | inhibition of growth at 10 µM [24]: 25.7% | inhibition of growth at 10 µM [25]: 40.6% | inhibition of growth at 10 µM [26]: 35.3% | inhibition of growth at 10 µM [27]: 30.8% | inhibition of growth at 10 µM [28]: 38.5% | inhibition of growth at 10 µM [29]: 33% | inhibition of growth at 10 µM [30]: 57.3% | inhibition of growth at 10 µM [31]: 71% | growth inhibition (GI) [32]: inactive | inhibition of growth at 10 µM [33]: 34.5% | inhibition of growth at 10 µM [34]: 32.5% | inhibition of growth at 10 µM [35]: 44.9% | inhibition of growth at 10 µM [36]: 37.4% | inhibition of growth at 10 µM [37]: 79.9% | inhibition of growth at 10 µM [38]: 75.8% | inhibition of growth at 10 µM [39]: 45.5% | inhibition of growth at 10 µM [40]: 36% | inhibition of growth at 10 µM [41]: 90.4% | inhibition of growth at 10 µM [42]: 52.6% | inhibition of growth at 10 µM [43]: 10.9%
